Screening results deposited in PubChem BioAssay by several laboratories.
CaV13 FRET inh: Disruptors of the CACNA1D IQ motif to Ca2+-dependent inactivation inhibitor domain association, primary screening, Förster resonance energy transfer in intact living …; inhibition, % at 12.3 µM; HEK cells, CFP/YFP FRET ICDI-IQ, plate reader, 10 min; percent FRET-ratio fall versus neutral wells; actives 0.098% (n = 340,000); AID 743397;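 active = mean replicate inhibition of at least 30% and at least 1% of replicates passing that level; inconclusive = only one of the two criteria is met; inactive = neither criterion is met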
Xi reactivation: reactivates the inactive X chromosome in mouse fibroblasts; actives 0.055% (n = 360,000); AID 743238; XiGFP mouse fibroblasts, % GFP-positive cells imaging, 3 d; cells co-treated with 5-aza-dC sensitizer; scaled so ellipticine positive control = 100%; activation, % at 7.58 µM;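 active = mean normalized replicate activation at least 10% and every replicate at or above 10%; inconclusive = only one of the two criteria met; inactive = mean below 10% and not all replicates reach 10%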
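Material: XiGFP fibroblasts, SV40-immortalized. Buffer or medium: DMEM plus 5-aza-dC sensitizer. Compound: single concentration per compound, delivered by pin transfer. Times: 3 days compound exposure. Controls: ellipticine 6 µM.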
GC-A act: GC-A (human) enzyme activation; P16066; HEK293 GC-A cells, cGMP TR-FRET, EC30 ANP; 0% at EC30 ANP, 100% saturating ANP; activation, % at 10 µM; actives 0.14% (n = 370,000); AID 1671463; in the data active = activation above about 40%
NPR2 activator: GC-B (human) receptor activation; P20594; HEK293-GC-B cells, CNP EC30, cGMP TR-FRET; 0% at EC30 CNP, 100% saturating CNP; activation, % at 10 µM; actives 0.11% (n = 370,000);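 active = activation at 10 µM reaching about 35% in either raw or pattern-adjusted values, limit read from the data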
Target sequence (P20594 whole entry, looked up): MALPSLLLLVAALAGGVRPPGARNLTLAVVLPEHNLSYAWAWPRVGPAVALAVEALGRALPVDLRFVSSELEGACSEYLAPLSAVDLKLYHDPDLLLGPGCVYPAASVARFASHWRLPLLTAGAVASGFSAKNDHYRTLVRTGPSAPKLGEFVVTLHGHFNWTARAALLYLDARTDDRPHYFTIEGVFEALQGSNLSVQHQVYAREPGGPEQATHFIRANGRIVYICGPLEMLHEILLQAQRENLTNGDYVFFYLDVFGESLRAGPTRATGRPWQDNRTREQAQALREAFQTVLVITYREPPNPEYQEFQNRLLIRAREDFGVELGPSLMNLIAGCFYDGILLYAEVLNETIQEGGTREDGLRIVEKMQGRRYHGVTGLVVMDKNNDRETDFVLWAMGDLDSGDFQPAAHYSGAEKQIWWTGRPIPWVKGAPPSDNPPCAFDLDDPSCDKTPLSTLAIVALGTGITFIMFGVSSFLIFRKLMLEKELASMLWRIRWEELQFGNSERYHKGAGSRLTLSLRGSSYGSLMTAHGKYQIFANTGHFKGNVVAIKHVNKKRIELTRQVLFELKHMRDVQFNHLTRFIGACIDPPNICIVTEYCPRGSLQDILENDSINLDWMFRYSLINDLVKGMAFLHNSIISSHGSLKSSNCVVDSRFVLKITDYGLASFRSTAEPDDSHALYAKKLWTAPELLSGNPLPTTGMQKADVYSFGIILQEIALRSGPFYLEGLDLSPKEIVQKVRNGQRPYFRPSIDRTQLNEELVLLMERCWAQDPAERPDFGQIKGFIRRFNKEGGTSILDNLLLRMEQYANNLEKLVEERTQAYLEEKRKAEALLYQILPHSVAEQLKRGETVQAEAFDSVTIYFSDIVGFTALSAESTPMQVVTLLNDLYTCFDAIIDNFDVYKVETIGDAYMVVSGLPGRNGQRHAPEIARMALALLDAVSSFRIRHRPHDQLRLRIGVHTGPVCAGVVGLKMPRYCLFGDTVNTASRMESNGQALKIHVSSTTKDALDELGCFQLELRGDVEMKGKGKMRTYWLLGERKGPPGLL
Vif inh: blocks HIV Vif function; HEK293T cells, Vif self-association by quenched fluorescence, imaging, 24 h; inhibition, % at 7.49 µM; actives 0.35% (n = 340,000); AID 602346; in the data active = inhibition above about 50%, passing the limit was not always enough; inconclusive = no clear call, values can overlap the other calls; inactive = below about 31%
N-glyco inh: N-linked glycosylation inhibition | D54 ERlucT glycosylation luciferase reporter, 24 h; percent of 100 nM tunicamycin response | reporter increase, % at 12.5 µM | actives 0.23% (n = 360,000);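 active = mean luciferase reporter signal, scaled so untreated is 0 and the glycosylation-blocking control 100, at or above a set limit in every replicate; inconclusive = mean reaches the limit but not every replicate does; inactive = mean below the limit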;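 note: luciferase carries N-glycosylation sites so blocking glycosylation raises the light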
Of the large screens only hits and unclear results are named; the others gave an inactive call. An excerpt weighted towards active compounds, which were near 0.7% of everything screened.

COc1ccc(NC(=O)CCCC2CCCCC2)cc1S(=O)(=O)N1CCCCC1	none
NC(=NC(=O)c1cccc(C(F)(F)F)c1)c1ccc(C(F)(F)F)cn1	Xi reactivation 22
CCCCSc1nc2c([nH]1)c(=S)n(C)c(=O)n2C	NPR2 activator 37
CCn1c(SCC(=O)NCC2CCCO2)nnc1-c1c[nH]c2ccccc12 (stereo not drawn)	none (no result: CaV13 FRET inh, Xi reactivation)
Cc1cccc(-c2cccc3[nH]c4c(c23)CCN2C(=O)[C@H]3[C@H](C)ON(C)[C@H]3C[C@@H]42)c1	Xi reactivation 48.1 (no result: Vif inh, N-glyco inh)
CCNC(=O)[C@H]1O[C@@H](n2cnc3c(N)nc(NCCc4ccc(CCC(=O)O)cc4)nc32)[C@H](O)[C@@H]1O	Vif inh 63
COc1ccc(NC(=O)N(C)C[C@@H]2Oc3c(NS(=O)(=O)c4cccs4)cccc3C(=O)N([C@H](C)CO)C[C@@H]2C)cc1	none (no result: CaV13 FRET inh, GC-A act, NPR2 activator, Vif inh, N-glyco inh)
CCOC(=O)CNCCC(=O)c1ccc(Br)cc1	GC-A act 48.9 (no result: Xi reactivation)
COc1cc(OC)nc(Oc2ccccc2C(=O)Oc2cccc(C)c2)n1	Vif inh 74 (no result: CaV13 FRET inh, Xi reactivation)
CCCn1nnc(NC(=O)C(c2ccccc2)c2ccccc2)n1	Vif inh 50 (no result: Xi reactivation)
CCCn1c2ccccc2c2nc3ccccc3nc21	none (no result: Xi reactivation)
Cc1nnc(N/N=C/c2ccccc2F)n1N	Vif inh 59
CC(C)C#Cc1ccc([C@@H]2[C@@H](CO)N3C(=O)CN(C(=O)Cc4cccnc4)C[C@@H]23)cc1	none (no result: CaV13 FRET inh, GC-A act, NPR2 activator, Vif inh, N-glyco inh)
O=C(CCN1CCOCC1)Nc1ccc(Cl)cc1	Vif inh 74
Cc1ccc(S(=O)(=O)CCC(=O)OCC(=O)Nc2cccc(S(=O)(=O)N3CCCCC3)c2)cc1	CaV13 FRET inh 58
N/C(=N\OC(=O)c1ccc(Cl)c([N+](=O)[O-])c1)c1ccccc1	GC-A act 46.3
CC(=O)Oc1ccc(/C=c2\sc3ncnn3c2=O)cc1	none (no result: Xi reactivation)
N#C/C(=C\c1ccc(F)cc1)c1nc(-c2ccco2)cs1	Vif inh 59
O=c1oc2ccccc2cc1-c1nc2c(s1)CCc1ccccc1-2	none
Oc1ccc(Cl)cc1C=Nc1ccccc1Br	none
COc1ccc(S(=O)(=O)N(C)C[C@@H]2Oc3c(NC(=O)Nc4ccccc4)cccc3C(=O)N([C@@H](C)CO)C[C@@H]2C)cc1	none (no result: CaV13 FRET inh, GC-A act, NPR2 activator, Vif inh, N-glyco inh)
COc1cc(OC)c(OC)cc1/C=C1\CC(C)C/C(=C\c2cc(OC)c(OC)cc2OC)C1=O (stereo not drawn)	GC-A act 49
Cc1ccc(Cc2c(-c3ccc(C)cc3)nc3ccc(Cl)cn23)cc1	NPR2 activator 36.5
O=C1N[C@H]2CC=C[C@H]2N(Cc2cccs2)c2ccccc21	N-glyco inh 54
C[C@@H]1CN([C@H](C)CO)C(=O)c2cc(NS(C)(=O)=O)ccc2O[C@@H]1CN(C)S(=O)(=O)c1ccc(F)cc1	none (no result: CaV13 FRET inh, GC-A act, NPR2 activator, Vif inh, N-glyco inh)
CCOC(=O)c1ccc(NC(=O)c2cccc3c2C(=O)N(CC2CCCO2)C3)cc1 (stereo not drawn)	none
Cc1ccc(Cn2cc(C(=O)c3ccc(F)cc3)c(=O)c3cc4c(cc32)OCCO4)cc1	NPR2 activator 38
CCN1CCN(c2cc(C)c3cc(NC(=O)c4cccs4)ccc3n2)CC1	Xi reactivation 12
CCCOc1ccc(/C=c2\sc3ncnn3c2=O)cc1	GC-A act 69.2
CCCn1c(-c2cccs2)nc2nc3ccccc3nc21	none (no result: CaV13 FRET inh, Xi reactivation)
Cc1ccc(S(=O)(=O)NC2=C(N3CCN(c4ccccc4F)CC3)C(=O)c3ccccc3C2=O)cc1	none
CCOC(=O)c1ccc[n+](CC(=O)Nc2cc(C(F)(F)F)ccc2Cl)c1	Vif inh 52.9
